Test results as given in ChEMBL document CHEMBL1123982, “Syntheses and adrenergic activities of ring-fluorinated epinephrines” (J Med Chem, 1988).

Legend:
[1] = molecular target: T1, Adrenergic receptor alpha-2 (Homo sapiens, UniProt P08913+P18825+P18089); assay: Agonistic potency at alpha 2-Adrenergic receptor for inhibition of 10 uM forskolin-elicited stimulation of adenylate cyclase in human platelet membranes; type: functional, cell membranes
T1 sequence (P08913 whole entry): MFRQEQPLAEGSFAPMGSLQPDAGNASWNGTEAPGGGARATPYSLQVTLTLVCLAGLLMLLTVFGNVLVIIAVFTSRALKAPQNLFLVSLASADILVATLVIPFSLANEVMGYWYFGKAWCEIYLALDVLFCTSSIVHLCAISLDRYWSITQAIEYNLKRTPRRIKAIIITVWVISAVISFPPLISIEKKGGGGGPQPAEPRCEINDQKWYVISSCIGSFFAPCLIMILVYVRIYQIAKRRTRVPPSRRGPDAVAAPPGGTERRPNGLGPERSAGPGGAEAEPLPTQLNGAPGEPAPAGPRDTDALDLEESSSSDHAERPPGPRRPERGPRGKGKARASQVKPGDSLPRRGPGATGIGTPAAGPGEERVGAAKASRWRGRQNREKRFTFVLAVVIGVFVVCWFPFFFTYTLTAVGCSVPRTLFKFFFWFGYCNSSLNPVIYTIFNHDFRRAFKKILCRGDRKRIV
T1 sequence (P18825 whole entry): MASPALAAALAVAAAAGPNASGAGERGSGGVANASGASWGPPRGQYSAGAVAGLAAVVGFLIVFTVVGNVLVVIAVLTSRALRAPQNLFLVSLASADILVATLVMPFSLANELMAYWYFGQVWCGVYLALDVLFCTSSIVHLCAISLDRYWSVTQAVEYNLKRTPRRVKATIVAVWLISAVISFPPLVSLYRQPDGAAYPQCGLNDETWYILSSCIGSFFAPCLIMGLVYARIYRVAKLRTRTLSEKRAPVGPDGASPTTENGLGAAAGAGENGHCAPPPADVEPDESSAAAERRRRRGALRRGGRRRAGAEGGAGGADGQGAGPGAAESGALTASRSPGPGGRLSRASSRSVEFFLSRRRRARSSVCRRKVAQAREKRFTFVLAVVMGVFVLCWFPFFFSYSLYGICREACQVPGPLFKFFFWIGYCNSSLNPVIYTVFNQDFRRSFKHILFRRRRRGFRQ
T1 sequence (P18089 whole entry): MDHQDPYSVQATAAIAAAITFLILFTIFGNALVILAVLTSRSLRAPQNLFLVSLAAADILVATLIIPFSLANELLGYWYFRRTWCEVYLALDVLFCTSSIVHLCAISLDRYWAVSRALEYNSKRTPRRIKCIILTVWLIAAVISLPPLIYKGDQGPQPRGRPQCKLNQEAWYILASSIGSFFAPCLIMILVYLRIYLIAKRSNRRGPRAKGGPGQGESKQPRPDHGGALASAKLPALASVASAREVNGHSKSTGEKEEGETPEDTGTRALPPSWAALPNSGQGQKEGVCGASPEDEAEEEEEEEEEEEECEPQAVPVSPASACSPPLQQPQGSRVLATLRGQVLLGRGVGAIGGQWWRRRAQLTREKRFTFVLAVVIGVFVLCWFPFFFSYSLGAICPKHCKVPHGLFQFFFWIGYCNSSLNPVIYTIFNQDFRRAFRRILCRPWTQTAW
Method in brief: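 Human platelet membranes (10–15 μg protein/tube) added to medium preincubated 5 min at 37 °C: 0.1 mM [α-32P]ATP, 0.1 mM cAMP, adenosine deaminase, 0.1 mM rolipram, 0.2 mM EGTA, creatine phosphate/kinase, BSA, 1 μM GTP, 10 μM forskolin, 1 mM MgCl2, 50 mM Tris-HCl pH 7.4. Stopped with zinc acetate/Na2CO3. Product is cAMP (pmol/min/mg), triplicate points. Adjusted EC50 is taken from dose-response curves.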

[2] = molecular target: T1, Adrenergic receptor alpha-2; assay: Binding affinity against alpha-2 adrenergic receptor in guinea pig cerebral cortical membranes by displacement of [3H]clonidine; parameters: species or system Cavia porcellus; details: target entry is the homologue from another species
Method in brief: (§1)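 Nonspecific binding defined with 10 μM clonidine. Points in triplicate, reported as percent of control; experiment repeated three times.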

[3] = molecular target: Beta-1 adrenergic receptor (Cavia porcellus, UniProt B0FL73); assay: Agonistic potency at beta-1 adrenergic receptor for the percent maximal increase in contraction rate of isolated guinea pig atria; type: functional
Sequence of Beta-1 adrenergic receptor (B0FL73 whole entry): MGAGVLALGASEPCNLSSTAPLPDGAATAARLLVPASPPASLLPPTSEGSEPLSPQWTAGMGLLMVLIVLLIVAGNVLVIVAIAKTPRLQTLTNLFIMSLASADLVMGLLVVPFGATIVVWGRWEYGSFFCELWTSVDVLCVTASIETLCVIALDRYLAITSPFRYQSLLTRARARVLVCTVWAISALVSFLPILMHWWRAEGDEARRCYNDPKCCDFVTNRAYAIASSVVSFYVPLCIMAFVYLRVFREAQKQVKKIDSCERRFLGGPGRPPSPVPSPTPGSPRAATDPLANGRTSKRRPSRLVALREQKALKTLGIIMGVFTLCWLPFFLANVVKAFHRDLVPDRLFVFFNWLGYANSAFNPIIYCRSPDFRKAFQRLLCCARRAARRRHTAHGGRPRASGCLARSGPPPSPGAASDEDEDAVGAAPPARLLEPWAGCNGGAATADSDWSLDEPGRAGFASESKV
Method in brief: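 Isolated guinea pig atria, giving percent of maximal rate increase for four individual preparations.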

[4] = molecular target: Beta-1 adrenergic receptor (Rattus norvegicus) (UniProt P18090); assay: Binding affinity against beta-1 adrenergic receptor in rat cerebral cortical membranes by displacement of Dihydro-[3H]-alprenolol
Sequence of Beta-1 adrenergic receptor (Rattus norvegicus) (P18090 whole entry, looked up): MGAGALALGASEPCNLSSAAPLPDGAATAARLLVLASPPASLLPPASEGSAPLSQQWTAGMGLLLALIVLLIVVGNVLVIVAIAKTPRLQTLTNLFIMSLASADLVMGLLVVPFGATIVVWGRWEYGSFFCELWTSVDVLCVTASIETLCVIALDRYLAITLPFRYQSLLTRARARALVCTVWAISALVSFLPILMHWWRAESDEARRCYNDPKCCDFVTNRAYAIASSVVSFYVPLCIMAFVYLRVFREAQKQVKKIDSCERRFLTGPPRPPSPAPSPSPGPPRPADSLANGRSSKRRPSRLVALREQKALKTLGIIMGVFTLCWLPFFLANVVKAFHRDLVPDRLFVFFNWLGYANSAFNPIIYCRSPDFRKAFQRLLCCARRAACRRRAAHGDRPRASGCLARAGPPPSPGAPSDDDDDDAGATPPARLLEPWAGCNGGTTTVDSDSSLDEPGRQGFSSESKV

[5] = molecular target: Adrenergic receptor beta (Rattus norvegicus, UniProt P18090+P10608+P26255); assay: Agonistic potency at beta adrenergic receptor for the stimulation of accumulation of cyclic AMP in cultured C6 glioma cells; type: functional, cell-based
Method in brief: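 C6 glioma cells subcultured the day before and washed in HEPES-buffered saline (pH 7.4). Preincubated 10 min with 30 μM rolipram, then agonist for 10 min. Stopped with 0.1 M HCl. cAMP measured by commercial kit. Adjusted EC50 is taken from dose-response curves.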

[6] = molecular target: T1, Adrenergic receptor alpha-2; assay: Binding affinity against alpha 2-Adrenergic receptor in guinea pig cerebral cortical membranes by displacement of [3H]clonidine; parameters: species or system Cavia porcellus; details: target entry is the homologue from another species; method in brief: as §1

Row | SMILES | EC50 [1] [nM] | Ki [2] [nM] | EC50 [3] [nM] | Ki [4] [nM] | EC50 [5] [nM] | Ki [6] [nM]
1 | CNCC(O)c1ccc(O)c(O)c1F (stereo not given) | > 5000 | 66 | – | – | – | –
2 | CNC[C@H](O)c1ccc(O)c(O)c1 [EPINEPHRINE] | – | – | 260 | 3000 | – | –
3 | CNCC(O)c1cc(O)c(O)cc1F (stereo not given) | 100 | – | > 1500 | 63000 | > 1500 | 9
4 | NCC(O)c1ccc(O)c(O)c1F (stereo not given) | – | – | – | – | – | 700
